Entries after “also recorded” stand apart in the source; their conditions may differ.
What was measured:
[1] = test system: CEM 1A2 tat/rev++ T-cells; experiment: HIV cytoprotection assay; assay type: cell-based, human; conditions: CEM 1A2 T cells
MC99IIIBΔTat-Rev HIV-1 = experiment: HIV cytoprotection assay; assay type: cell-based; conditions: CEM 1A2 tat/rev++ cells
Outline: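 CEM 1A2 tat/rev++ cells, which die on HIV infection, grown in RPMI-1640 with 20% FBS, bicarbonate and antibiotic-antimycotic at 37°C, 5% CO2; 12,500 cells/well. Test compound added in DMSO, then HIV-1 MC99IIIBΔTat-Rev; 4-day incubation. MTT added for 1–2 h, formazan dissolved in DMSO, absorbance read at 590 nm. Triplicate per dose; infected, uninfected, media-only and AZT controls. IC50/CC50 estimated by eye.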

divamide C [Compound 3]
cytotoxicity, in words [1]: neither cytotoxic nor anti-HIV activities
anti-HIV activity (cytoprotection), in words (MC99IIIBΔTat-Rev HIV-1): essentially inactive; also recorded: neither cytotoxic nor anti-HIV activities; also recorded: lacked any detectable cytoprotection

— paper PMC5771842 (Nature chemical biology, 2018)
